An excerpt weighted towards active compounds, which were near 3.7% of everything screened.
Kir21 block: Kir2.1 (mouse) channel inhibition | P35561 | HEK293-Kir2.1, FluxOR thallium flux fluorescence; hits give low values | B-score at 10 µM | 310,000 tested, 0.85% active;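 active = fluorescence ratio B-score at or below minus 3 SD of library scores, with starting-brightness B-score within 2 SD, cut at about -4.2 in these data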;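 note: channel flux triggered by added potassium and thallium sulfate stimulus; B-score of peak minus minimum fluorescence over baseline after thallium stimulus; more negative B-score means stronger Kir2.1 block with less thallium influx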
hERG rescue: hERG (human) protection from proarrhythmic block; Q12809; CHO-hERG, FluxOR thallium flux, dofetilide IC70 present; activation (rescue from dofetilide block), less the hit threshold, % at 10 µM; 310,000 tested, 0.51% active;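 active = activation above the mean of controls blocked by dofetilide plus 5 SD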;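 note: thallium influx through hERG after potassium depolarization seen as dye fluorescence rise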
KCNQ1 block: blocks the human KCNQ1 potassium channel; CHO-K1 KCNQ1, FluxOR thallium flux fluorescence; hits give high values; B-score at 10 µM; 310,000 tested, 1.3% active;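 active = compounds whose thallium flux B-score, printed positive for inhibition, exceeds three library SD while starting fluorescence stays within three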;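 note: channel opened by potassium depolarization with thallium stimulus after 20 min compound exposure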
Target sequence (P51787 whole entry, looked up): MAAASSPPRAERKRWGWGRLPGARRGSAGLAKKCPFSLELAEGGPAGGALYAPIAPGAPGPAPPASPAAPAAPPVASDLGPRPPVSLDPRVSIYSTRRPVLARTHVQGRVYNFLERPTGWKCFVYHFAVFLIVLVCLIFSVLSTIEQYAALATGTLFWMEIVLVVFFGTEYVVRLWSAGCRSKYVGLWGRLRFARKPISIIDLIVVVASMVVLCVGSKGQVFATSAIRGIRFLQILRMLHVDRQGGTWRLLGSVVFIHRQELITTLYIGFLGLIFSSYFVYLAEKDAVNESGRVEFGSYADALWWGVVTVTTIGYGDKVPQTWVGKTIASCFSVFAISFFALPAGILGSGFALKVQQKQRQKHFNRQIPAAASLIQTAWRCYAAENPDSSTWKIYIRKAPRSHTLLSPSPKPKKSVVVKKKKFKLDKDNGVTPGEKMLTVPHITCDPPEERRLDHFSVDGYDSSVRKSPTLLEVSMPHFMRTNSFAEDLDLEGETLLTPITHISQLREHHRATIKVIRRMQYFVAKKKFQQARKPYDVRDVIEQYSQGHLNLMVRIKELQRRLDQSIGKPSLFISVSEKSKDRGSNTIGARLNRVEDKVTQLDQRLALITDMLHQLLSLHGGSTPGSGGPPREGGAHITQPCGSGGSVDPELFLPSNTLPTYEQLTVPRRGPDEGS
KCNK9 block: inhibitors of human KCNK9 two-pore domain potassium channel; Q9NPC2; HEK293 KCNK9, FluxOR thallium flux fluorescence; hits give low values; B-score at 10 µM; 310,000 tested, 1.2% active;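 active = ratio B-score over 3 SD below the library mean, with starting fluorescence within 5 SD of its mean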;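 note: negative B-score means less thallium flux so channel inhibition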
KCNK3 inh: human KCNK3 channel inhibition, primary screen | O14649 | CHO-KCNK3 thallium flux, FluxOR fluorescence; hits give low values | B-score at 10 µM | 340,000 tested, 0.84% active | AID 602410;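 active = B-score under library mean minus 4 SD, starting fluorescence ratio at most library mean plus 5 SD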;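 note: more negative B-score means stronger inhibition of thallium flux through KCNK3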
KCNQ1 pot: potentiators or activators of human KCNQ1 potassium channel; P51787; CHO-K1 KCNQ1, thallium flux FluxOR fluorescence; hits give high values; B-score at 10 µM; 310,000 tested, 0.35% active;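 active = fluorescence ratio B-score, a plate-corrected score, at least three library SD, with initial intensity B-score within 5 SD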
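Test system: CHO-K1 cells stably expressing KCNQ1 / Medium: assay buffer / Also added: depolarizing K+/Tl+ stimulus, K2SO4 and Tl2SO4 each 12.5 mM in 5x stock / Incubation: 90 min dye loading and 20 min compound exposure, both at room temperature / Signal: thallium influx via FluxOR fluorescence, kinetic imaging / Evaluation: B score of baseline-normalized fluorescence ratio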
KCNK9 block conf: human KCNK9 inhibitor confirmation | shares compounds with KCNK9 block | HEK293 KCNK9 cells, FluxOR thallium flux fluorescence | inhibition, % at 10 µM | 4,900 tested, 43% active | AID 492992;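 active = thallium signal inhibited by more than 5 SD of the compound-free buffer control wells, on both duplicate plates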;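 note: 0% = assay buffer control wells without compound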
Kir21 sel: selectivity of KCNK9 modulators against mouse Kir2.1; 4,900 tested, 4% active; shares compounds with KCNK9 block; AID 492993; inhibition, % at 10 µM; Kir2.1 cells, FluxOR thallium flux fluorescence;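 active = thallium signal drop more than 5 SD beyond the mean of the no-compound control wells, seen in both duplicate plates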;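 note: signal is fluorescence rise after thallium addition divided by baseline fluorescence; plate controls were assay buffer only for no effect and full block by chlorpromazine control for full effect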
KCNK9 uninduced: second check of KCNK9 modulator effects in non-induced HEK293 cells. inhibition, % at 10 µM. shares compounds with KCNK9 block. AID 492997. 4,900 tested, 40% active. FluxOR thallium flux;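 active = thallium signal drop beyond 5 SD of the untreated control mean, on both duplicate plates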;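 note: plate controls were buffer only IC0 wells for no effect and SID17386958 at its maximal inhibitory level for full effect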
KCNK3 inh conf: confirmation of human KCNK3 two-pore domain potassium channel inhibitors; 2,400 tested, 99% active; ratio percent of control, % at 10 µM; CHO-KCNK3 thallium flux, FluxOR fluorescence; 0% buffer, 100% carvedilol maximal block; shares compounds with KCNK3 inh;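 active = ratio percent of control, averaged over triplicates, above buffer control mean plus 5 SD, cut at about 64% in these data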;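 note: ratio is the fluorescence rise from min to max over baseline after thallium stimulus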
KCNK3 noninduced: KCNK3 inhibitor counter-screen hit in non-induced cells; shares compounds with KCNK3 inh; non-induced KCNK3 parental cells, FluxOR thallium flux; hits give low values; thallium flux ratio (lower = more inhibition) at 10 µM; 2,400 tested, 40% active; AID 651747;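 active = thallium flux ratio, averaged over three wells, more than 5 SD below the buffer control mean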;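 note: host cells are CHO cells without KCNK3 induction; ratio is peak minus trough fluorescence over baseline then normalized to buffer controls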
* hit, by the source's call; i = inactive; x = no result shown.

SMILES | Kir21 block | hERG rescue | KCNQ1 block | KCNK9 block | KCNK3 inh | KCNQ1 pot | KCNK9 block conf | Kir21 sel | KCNK9 uninduced | KCNK3 inh conf | KCNK3 noninduced
Cc1noc(C)c1COc1ccccc1C(=O)NCCc1ccc(Cl)cc1 | -5.02 | -15.2 | i | -20.4* | -9.35* | i | 63.0%* | i | 35.0%* | 81.3* | i
Cc1nn(Cc2ccc(C(=O)Nc3nc4c(C)cccc4s3)o2)c(C)c1Br | -0.1 | -2.4 | i | -13.5* | -9.92* | i | 43.5%* | i | i | 87.7* | i
Cc1cc(C)c2c(c1)-c1c(ssc1=S)C(C)(C)N2C(=O)CSc1nncn1C | -3.8 | -5.7 | i | i | i | i | x | x | x | x | x
COc1cccc(C(=O)N(Cc2nc(-c3cccc(C)c3)no2)C(C)C)c1OC | -0.41 | -11.8 | i | i | i | i | i | i | i | x | x
O=C(O)c1ccc(Nc2nc3ccccc3nc2NS(=O)(=O)c2ccc(F)cc2)cc1 | 2.39 | -13.3 | i | i | i | i | x | x | x | x | x
O=C(N[C@@H](Cc1ccccc1)C(=O)N1CCC2(CC1)NCCc1[nH]cnc12)c1cccc(F)c1 | -0.07 | -4.6 | i | i | i | i | x | x | x | x | x
CCCNC(=O)c1ccc2snnc2c1 | x | x | x | x | i | x | x | x | x | x | x
CCOC(=O)c1ccc2c(c1)nc(COc1ccc3ccccc3c1)n2CC | -0.66 | -12.3 | i | -13* | -10.5* | i | 59.0%* | i | 44.5%* | 124.7* | 0.132*
Cc1ccccc1CN(C)C(C)C(=O)Nc1ccccc1F (stereo not drawn) | 0.14 | -10.0 | i | -13.9* | -11* | i | 58.5%* | i | 43.5%* | 114.0* | i
Cc1c(OCC(=O)NC2CCN(Cc3ccccc3)CC2)ccc2c3c(c(=O)oc12)CCC3 | -1.62 | -10.4 | i | i | i | i | x | x | x | x | x
COCC(C)n1c(SCc2ccc(C(=O)OC)cc2)nc2ccccc2c1=O (stereo not drawn) | 0.57 | -8.6 | i | -15.7* | -11.6* | i | 61.5%* | i | 38.5%* | 125.0* | 0.142*
CCN1CCCc2cc(CN(CCN3CCOCC3)C(=O)Nc3ccc(C)c(C)c3)ccc21 | -0.16 | -12.0 | i | i | i | i | i | i | i | x | x
C=CC[n+]1c(/C=C2\C=Cc3cc(C)ccc3N2CC)ccc2ccccc21 | -6.53* | -33.4 | 16* | -13.3* | -16.1* | i | 78.5%* | 88.0%* | 63.0%* | 146.3* | 0.112*
Nc1nc(SCCO)[nH]c(=O)c1NC(=O)c1ccc(Br)o1 | 2.25 | -7.7 | i | i | i | i | x | x | x | x | x
COc1ccc(COc2ccc3ccc(=O)oc3c2)cc1 | -0.08 | -5.5 | i | -11.8* | -10.2* | i | 46.5%* | i | 31.5%* | 115.3* | i
Cc1ccc2c(c1)cc1c(=O)n(CC(=O)N3CCCC3)nc(C)n12 | 0.21 | -7.1 | i | i | i | i | x | x | x | x | x
CC(C)=CCC/C(C)=C/COc1ccc2ccc(=O)oc2c1 | -1.66 | -6.9 | i | -19.3* | -9.2* | i | 68.5%* | i | 46.5%* | 93.0* | i
CSc1nc2ccc(NS(=O)(=O)c3ccc(Br)s3)cc2s1 | -2.77 | -18.6 | 6* | -8.34* | -11.4* | i | 35.0%* | i | i | 127.0* | 0.128*
COc1ccc(OCCNc2cc(N3CCOCC3)ccc2[N+](=O)[O-])cc1 | 0.06 | -3.0 | i | i | i | i | x | x | x | x | x
COC(=O)C(C)N(C(=O)c1ccc(C(=O)c2ccccc2)cc1)c1c(C)cccc1C (stereo not drawn) | -2.79 | -3.6 | i | -8.97* | -11.2* | i | 40.0%* | i | 34.5%* | 92.0* | i
c1ccc(-c2csc3ncnc(NCc4ccccn4)c23)cc1 | -2.45 | -24.1 | i | i | i | i | x | x | x | x | x
Cc1cccc(C(=O)Nc2cccc3cccnc23)c1 | 1.21 | -2.6 | i | i | i | i | x | x | x | x | x
O=C(CC(CC(=O)c1ccccc1)c1ccccc1)c1ccccc1 | 0.83 | -9.7 | i | -11.7* | -10.7* | i | 36.5%* | i | 34.0%* | 110.3* | i
CCn1c(SCc2ccc(OC)c(F)c2)nc2ccccc2c1=O | 1.79 | -3.4 | i | -20* | -11.6* | i | 78.5%* | i | 45.5%* | 106.7* | i
CCOC(CCn1c(SCc2ccc([N+](=O)[O-])cc2)nc2ccccc2c1=O)OCC | 1.26 | -6.3 | i | -15.2* | i | i | 74.5%* | i | 38.0%* | 116.7* | i
SMILES | Kir21 block | hERG rescue | KCNQ1 block | KCNK9 block | KCNK3 inh | KCNQ1 pot | KCNK9 block conf | Kir21 sel | KCNK9 uninduced | KCNK3 inh conf | KCNK3 noninduced
CC(C)Oc1ccccc1C1Nc2ccccc2C(=O)N1c1ccc2c(c1)OCCO2 (stereo not drawn) | -0.87 | -3.5 | i | -13.3* | -10.1* | i | 67.0%* | i | 27.5%* | 100.3* | 0.157*
CC1(C(=O)N/N=C/c2ccccc2)CC1(Cl)Cl (stereo not drawn) | 0.51 | -8.0 | i | i | i | i | x | x | x | x | x
CC(Oc1ccc(Cl)cc1Cl)c1nc(-c2ccc(NC(=O)c3ccco3)cc2)no1 (stereo not drawn) | 1.46 | -10.2 | i | -13* | -8.83* | i | 53.0%* | i | 34.5%* | 121.0* | 0.147*
O=C(NCc1ccco1)c1ccccc1NS(=O)(=O)c1ccc(Cl)s1 | -0.96 | -5.7 | i | i | i | i | x | x | x | x | x
S=C(c1cn(Cc2ccccc2)c2ccccc12)N1CCOCC1 | -2.61 | -2.4 | i | i | i | i | x | x | x | x | x
COc1cc(NC(=O)Cn2nc(C(F)(F)F)c(Br)c2C)cc([N+](=O)[O-])c1 | -0.02 | -6.3 | i | i | i | i | x | x | x | x | x
Cn1ncc(C#N)c1/N=C/N(Cc1ccccc1)Cc1ccccc1 | 0.37 | -10.5 | i | -15.4* | -8.86* | i | 36.0%* | i | 29.0%* | 113.7* | 0.156*

Screens (PubChem)
